Data as given in ChEMBL document CHEMBL3046654, “Penoxsulam--structure-activity relationships of triazolopyrimidine sulfonamides” (Bioorg Med Chem, 2009).
pIC50: −log10 of the molar value.

system: Setaria faberi; assay: Post-emergence herbicidal activity against Setaria faberi (Giant Foxtail) compound treated as foliar application measured after 2 weeks; assay type: functional; details: not given
In short: (§1)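 Greenhouse post-emergence foliar screen in 64 cm² pots. Seed treatments were used on some species to aid germination. Plants were grown 7–21 days at 23–29 °C day/22–28 °C night under a 15 h photoperiod. Sprayed at 2–12 cm height and the 1–4 true leaf stage.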

Row | Compound | GR80
1 | COc1cnc(OC)n2nc(NS(=O)(=O)c3c(OCCCF)cccc3C(F)(F)F)nc12 | 250 ppm
2 | COc1cnc(OC)n2nc(NS(=O)(=O)c3ccccc3C(F)(F)F)nc12 | 435 ppm
3 | COc1cccc(OC)c1S(=O)(=O)Nc1nc2c(OC)cnc(OC)n2n1 | <0.1 ppm
4 | COc1cnc(OC)n2nc(NS(=O)(=O)c3cc(Cl)ccc3Cl)nc12 | >1000 ppm
5 | COc1cnc(OC)n2nc(NS(=O)(=O)c3c(Cl)cccc3Cl)nc12 | 8 ppm

system: Sorghum halepense; assay: Post-emergence herbicidal activity against Sorghum halepense (Johnson grass) compound treated as foliar application measured after 2 weeks; assay type: functional; details: not given; in short: as §1

Row | Compound | GR80
6 | COc1cnc(OC)n2nc(NS(=O)(=O)c3c(OCCCF)cccc3C(F)(F)F)nc12 | 250 ppm
7 | COc1cnc(OC)n2nc(NS(=O)(=O)c3ccccc3C(F)(F)F)nc12 | 435 ppm
8 | COc1cccc(OC)c1S(=O)(=O)Nc1nc2c(OC)cnc(OC)n2n1 | <0.1 ppm
9 | COc1cnc(OC)n2nc(NS(=O)(=O)c3cc(Cl)ccc3Cl)nc12 | >1000 ppm
10 | COc1cnc(OC)n2nc(NS(=O)(=O)c3c(Cl)cccc3Cl)nc12 | 8 ppm

system: Avena fatua; assay: Post-emergence herbicidal activity against Avena fatua compound treated as foliar application measured after 2 weeks; assay type: functional; details: not given; in short: as §1

Row | Compound | GR80
11 | COc1cnc(OC)n2nc(NS(=O)(=O)c3c(OCCCF)cccc3C(F)(F)F)nc12 | 250 ppm
12 | COc1cnc(OC)n2nc(NS(=O)(=O)c3ccccc3C(F)(F)F)nc12 | 435 ppm
13 | COc1cccc(OC)c1S(=O)(=O)Nc1nc2c(OC)cnc(OC)n2n1 | <0.1 ppm
14 | COc1cnc(OC)n2nc(NS(=O)(=O)c3cc(Cl)ccc3Cl)nc12 | >1000 ppm
15 | COc1cnc(OC)n2nc(NS(=O)(=O)c3c(Cl)cccc3Cl)nc12 | 8 ppm

system: Abutilon theophrasti; assay: Post-emergence herbicidal activity against Abutilon theophrasti (velvetleaf) compound treated as foliar application measured after 2 weeks; assay type: functional; details: not given; in short: as §1

Row | Compound | GR80
16 | COc1cnc(OC)n2nc(NS(=O)(=O)c3c(OCCCF)cccc3C(F)(F)F)nc12 | 15 ppm
17 | COc1cnc(OC)n2nc(NS(=O)(=O)c3ccccc3C(F)(F)F)nc12 | 13 ppm
18 | COc1cccc(OC)c1S(=O)(=O)Nc1nc2c(OC)cnc(OC)n2n1 | 0.5 ppm
19 | COc1cnc(OC)n2nc(NS(=O)(=O)c3cc(Cl)ccc3Cl)nc12 | 19 ppm
20 | COc1cnc(OC)n2nc(NS(=O)(=O)c3c(Cl)cccc3Cl)nc12 | 2 ppm

system: Ipomoea hederacea; assay: Post-emergence herbicidal activity against Ipomoea hederacea (ivy-leaved morning glory) compound treated as foliar application measured after 2 weeks; assay type: functional; details: not given; in short: as §1

Row | Compound | GR80
21 | COc1cnc(OC)n2nc(NS(=O)(=O)c3c(OCCCF)cccc3C(F)(F)F)nc12 | 15 ppm
22 | COc1cnc(OC)n2nc(NS(=O)(=O)c3ccccc3C(F)(F)F)nc12 | 13 ppm
23 | COc1cccc(OC)c1S(=O)(=O)Nc1nc2c(OC)cnc(OC)n2n1 | 0.5 ppm
24 | COc1cnc(OC)n2nc(NS(=O)(=O)c3cc(Cl)ccc3Cl)nc12 | 19 ppm
25 | COc1cnc(OC)n2nc(NS(=O)(=O)c3c(Cl)cccc3Cl)nc12 | 2 ppm

system: Veronica hederifolia; assay: Post-emergence herbicidal activity against Veronica hederifolia compound treated as foliar application measured after 2 weeks; assay type: functional; details: not given; in short: as §1

Row | Compound | GR80
26 | COc1cnc(OC)n2nc(NS(=O)(=O)c3c(OCCCF)cccc3C(F)(F)F)nc12 | 15 ppm
27 | COc1cnc(OC)n2nc(NS(=O)(=O)c3ccccc3C(F)(F)F)nc12 | 13 ppm
28 | COc1cccc(OC)c1S(=O)(=O)Nc1nc2c(OC)cnc(OC)n2n1 | 0.5 ppm
29 | COc1cnc(OC)n2nc(NS(=O)(=O)c3cc(Cl)ccc3Cl)nc12 | 19 ppm
30 | COc1cnc(OC)n2nc(NS(=O)(=O)c3c(Cl)cccc3Cl)nc12 | 2 ppm

system: Datura stramonium; assay: Post-emergence herbicidal activity against Datura stramonium compound treated as foliar application measured after 2 weeks; assay type: functional; details: not given; in short: as §1

Row | Compound | GR80
31 | COc1cnc(OC)n2nc(NS(=O)(=O)c3c(OCCCF)cccc3C(F)(F)F)nc12 | 15 ppm
32 | COc1cnc(OC)n2nc(NS(=O)(=O)c3ccccc3C(F)(F)F)nc12 | 13 ppm
33 | COc1cccc(OC)c1S(=O)(=O)Nc1nc2c(OC)cnc(OC)n2n1 | 0.5 ppm
34 | COc1cnc(OC)n2nc(NS(=O)(=O)c3cc(Cl)ccc3Cl)nc12 | 19 ppm
35 | COc1cnc(OC)n2nc(NS(=O)(=O)c3c(Cl)cccc3Cl)nc12 | 2 ppm

system: Helianthus; assay: Post-emergence herbicidal activity against Helianthus spp. compound treated as foliar application measured after 2 weeks; assay type: functional; details: not given; in short: as §1

Row | Compound | GR80
36 | COc1cnc(OC)n2nc(NS(=O)(=O)c3c(OCCCF)cccc3C(F)(F)F)nc12 | 15 ppm
37 | COc1cnc(OC)n2nc(NS(=O)(=O)c3ccccc3C(F)(F)F)nc12 | 13 ppm
38 | COc1cccc(OC)c1S(=O)(=O)Nc1nc2c(OC)cnc(OC)n2n1 | 0.5 ppm
39 | COc1cnc(OC)n2nc(NS(=O)(=O)c3cc(Cl)ccc3Cl)nc12 | 19 ppm
40 | COc1cnc(OC)n2nc(NS(=O)(=O)c3c(Cl)cccc3Cl)nc12 | 2 ppm

system: Fallopia convolvulus; assay: Post-emergence herbicidal activity against Fallopia convolvulus compound treated as foliar application measured after 2 weeks; assay type: functional; details: not given; in short: as §1

Row | Compound | GR80
41 | COc1cnc(OC)n2nc(NS(=O)(=O)c3c(OCCCF)cccc3C(F)(F)F)nc12 | 15 ppm
42 | COc1cnc(OC)n2nc(NS(=O)(=O)c3ccccc3C(F)(F)F)nc12 | 13 ppm
43 | COc1cccc(OC)c1S(=O)(=O)Nc1nc2c(OC)cnc(OC)n2n1 | 0.5 ppm
44 | COc1cnc(OC)n2nc(NS(=O)(=O)c3cc(Cl)ccc3Cl)nc12 | 19 ppm
45 | COc1cnc(OC)n2nc(NS(=O)(=O)c3c(Cl)cccc3Cl)nc12 | 2 ppm

system: Chenopodium album; assay: Post-emergence herbicidal activity against Chenopodium album compound treated as foliar application measured after 2 weeks; assay type: functional; details: not given; in short: as §1

Row | Compound | GR80
46 | COc1cnc(OC)n2nc(NS(=O)(=O)c3c(OCCCF)cccc3C(F)(F)F)nc12 | 15 ppm
47 | COc1cnc(OC)n2nc(NS(=O)(=O)c3ccccc3C(F)(F)F)nc12 | 13 ppm
48 | COc1cccc(OC)c1S(=O)(=O)Nc1nc2c(OC)cnc(OC)n2n1 | 0.5 ppm
49 | COc1cnc(OC)n2nc(NS(=O)(=O)c3cc(Cl)ccc3Cl)nc12 | 19 ppm
50 | COc1cnc(OC)n2nc(NS(=O)(=O)c3c(Cl)cccc3Cl)nc12 | 2 ppm

system: Amaranthus retroflexus; assay: Post-emergence herbicidal activity against Amaranthus retroflexus compound treated as foliar application measured after 2 weeks; assay type: functional; details: not given; in short: as §1

Row | Compound | GR80
51 | COc1cnc(OC)n2nc(NS(=O)(=O)c3c(OCCCF)cccc3C(F)(F)F)nc12 | 15 ppm
52 | COc1cnc(OC)n2nc(NS(=O)(=O)c3ccccc3C(F)(F)F)nc12 | 13 ppm
53 | COc1cccc(OC)c1S(=O)(=O)Nc1nc2c(OC)cnc(OC)n2n1 | 0.5 ppm
54 | COc1cnc(OC)n2nc(NS(=O)(=O)c3cc(Cl)ccc3Cl)nc12 | 19 ppm
55 | COc1cnc(OC)n2nc(NS(=O)(=O)c3c(Cl)cccc3Cl)nc12 | 2 ppm

system: not listed separately; assay: Inhibition of acetolactatae synthase; details: read-out: I50
In short: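 Barley ALS: etiolated shoots of 5–6 d old Hector Spring barley homogenized at 0–4 °C in 20 mM HEPES pH 7.2, 1 mM EDTA, 5 mM DTT, then 33% (NH4)2SO4 cut. Reaction: 20 mM HEPES pH 7.2, 5 mM MgCl2, 0.25 mM TPP, FAD, 22.5 mM pyruvate, 0.7% DMSO final, 37 °C, 30 min. Acid decarboxylation to acetoin, then creatine/1-naphthol colour read at 530 nm. Reported as I50 (nM).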

Row | Compound | pIC50
56 | COc1cnc(OC)n2nc(NS(=O)(=O)c3c(Cl)cccc3Cl)nc12 | 9.22

system: Digitaria sanguinalis; assay: Post-emergence herbicidal activity against Digitaria sanguinalis (hairy crabgrass) compound treated as foliar application measured after 2 weeks; assay type: functional; details: not given; in short: as §1

Row | Compound | GR80
57 | COc1cnc(OC)n2nc(NS(=O)(=O)c3c(OCCCF)cccc3C(F)(F)F)nc12 | 250 ppm
58 | COc1cnc(OC)n2nc(NS(=O)(=O)c3ccccc3C(F)(F)F)nc12 | 435 ppm
59 | COc1cccc(OC)c1S(=O)(=O)Nc1nc2c(OC)cnc(OC)n2n1 | <0.1 ppm
60 | COc1cnc(OC)n2nc(NS(=O)(=O)c3cc(Cl)ccc3Cl)nc12 | >1000 ppm
61 | COc1cnc(OC)n2nc(NS(=O)(=O)c3c(Cl)cccc3Cl)nc12 | 8 ppm

system: Stellaria media; assay: Post-emergence herbicidal activity against Stellaria media compound treated as foliar application measured after 2 weeks; assay type: functional; details: not given; in short: as §1

Row | Compound | GR80
62 | COc1cnc(OC)n2nc(NS(=O)(=O)c3c(OCCCF)cccc3C(F)(F)F)nc12 | 15 ppm
63 | COc1cnc(OC)n2nc(NS(=O)(=O)c3ccccc3C(F)(F)F)nc12 | 13 ppm
64 | COc1cccc(OC)c1S(=O)(=O)Nc1nc2c(OC)cnc(OC)n2n1 | 0.5 ppm
65 | COc1cnc(OC)n2nc(NS(=O)(=O)c3cc(Cl)ccc3Cl)nc12 | 19 ppm
66 | COc1cnc(OC)n2nc(NS(=O)(=O)c3c(Cl)cccc3Cl)nc12 | 2 ppm

system: Ipomoea; assay: Post-emergence herbicidal activity against Ipomoea spp. compound treated as foliar application measured after 2 weeks; assay type: functional; details: not given; in short: as §1

Row | Compound | GR80
67 | COc1cnc(OC)n2nc(NS(=O)(=O)c3c(OCCCF)cccc3C(F)(F)F)nc12 | 15 ppm
68 | COc1cnc(OC)n2nc(NS(=O)(=O)c3ccccc3C(F)(F)F)nc12 | 13 ppm
69 | COc1cccc(OC)c1S(=O)(=O)Nc1nc2c(OC)cnc(OC)n2n1 | 0.5 ppm
70 | COc1cnc(OC)n2nc(NS(=O)(=O)c3cc(Cl)ccc3Cl)nc12 | 19 ppm
71 | COc1cnc(OC)n2nc(NS(=O)(=O)c3c(Cl)cccc3Cl)nc12 | 2 ppm

system: Oryza sativa; assay: Phytotoxicity against Oryza sativa (rice); assay type: organism-based; details: in vivo

Row | Compound | GR20
72 | COc1cnc(OC)n2nc(NS(=O)(=O)c3c(OCCCF)cccc3C(F)(F)F)nc12 | > 250 ppm
73 | COc1cnc(OC)n2nc(NS(=O)(=O)c3ccccc3C(F)(F)F)nc12 | < 1 ppm
74 | COc1cccc(OC)c1S(=O)(=O)Nc1nc2c(OC)cnc(OC)n2n1 | < 0.5 ppm
75 | COc1cnc(OC)n2nc(NS(=O)(=O)c3cc(Cl)ccc3Cl)nc12 | < 2 ppm
76 | COc1cnc(OC)n2nc(NS(=O)(=O)c3c(Cl)cccc3Cl)nc12 | 8 ppm

system: Xanthium strumarium; assay: Post-emergence herbicidal activity against Xanthium strumarium (cocklebur) compound treated as foliar application measured after 2 weeks; assay type: functional; details: not given; in short: as §1

Row | Compound | GR80
77 | COc1cnc(OC)n2nc(NS(=O)(=O)c3c(OCCCF)cccc3C(F)(F)F)nc12 | 15 ppm
78 | COc1cnc(OC)n2nc(NS(=O)(=O)c3ccccc3C(F)(F)F)nc12 | 13 ppm
79 | COc1cccc(OC)c1S(=O)(=O)Nc1nc2c(OC)cnc(OC)n2n1 | 0.5 ppm
80 | COc1cnc(OC)n2nc(NS(=O)(=O)c3cc(Cl)ccc3Cl)nc12 | 19 ppm
81 | COc1cnc(OC)n2nc(NS(=O)(=O)c3c(Cl)cccc3Cl)nc12 | 2 ppm

system: Echinochloa crus-galli; assay: Post-emergence herbicidal activity against Echinochloa crus-galli (barnyard grass) compound treated as foliar application measured after 2 weeks; assay type: functional; details: not given; in short: as §1

Row | Compound | GR80
82 | COc1cnc(OC)n2nc(NS(=O)(=O)c3c(OCCCF)cccc3C(F)(F)F)nc12 | 125 ppm
83 | COc1cnc(OC)n2nc(NS(=O)(=O)c3ccccc3C(F)(F)F)nc12 | 250 ppm
84 | COc1cccc(OC)c1S(=O)(=O)Nc1nc2c(OC)cnc(OC)n2n1 | <0.5 ppm
85 | COc1cnc(OC)n2nc(NS(=O)(=O)c3cc(Cl)ccc3Cl)nc12 | 1000 ppm
86 | COc1cnc(OC)n2nc(NS(=O)(=O)c3c(Cl)cccc3Cl)nc12 | 4 ppm

system: Alopecurus; assay: Post-emergence herbicidal activity against Alopecurus spp. compound treated as foliar application measured after 2 weeks; assay type: functional; details: not given; in short: as §1

Row | Compound | GR80
87 | COc1cnc(OC)n2nc(NS(=O)(=O)c3c(OCCCF)cccc3C(F)(F)F)nc12 | 250 ppm
88 | COc1cnc(OC)n2nc(NS(=O)(=O)c3ccccc3C(F)(F)F)nc12 | 435 ppm
89 | COc1cccc(OC)c1S(=O)(=O)Nc1nc2c(OC)cnc(OC)n2n1 | <0.1 ppm
90 | COc1cnc(OC)n2nc(NS(=O)(=O)c3cc(Cl)ccc3Cl)nc12 | >1000 ppm
91 | COc1cnc(OC)n2nc(NS(=O)(=O)c3c(Cl)cccc3Cl)nc12 | 8 ppm
